High-throughput results: PubChem BioAssay, Sanford-Burnham Center for Chemical Genomics
Hits are enriched below; roughly 3.3% of the tested compounds scored in any of these assays.
CendR NRP1 mod = NRP-1/CendR interaction modulation; inhibition, % at 25 µM; O14786; 360,000 tested, 0.85% active; FAM-RPARPAR peptide binding to NRP-1, fluorescence polarization;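 active = inhibition or corrected inhibition above about 18%, plus a signal ratio from 0.5 to 1.5, limit read from the data, passing the limit was not always enough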
SENP8 block-1 = blocks the human protease SENP8. purified SENP8, Z-RLRGG-aminoluciferin cleavage, luminescence. AID 2540. inhibition, % at 10 µM. 330,000 tested, 1.2% active; in the data active = inhibition above about 50%
SENP1 inh = blocks the human SENP1 SUMO protease catalytic domain; AID 624204; inhibition, % at 10 µM; recombinant SENP1 catalytic domain, CyPet-SUMO1-YPet FRET cleavage; 360,000 tested, 0.21% active;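 active = inhibition at least 30% at 10 µM, raw YFP signal under a set limit, fluorescence ratio 0.5 to 1.5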;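 also: 0% = enzyme with DMSO and 100% = no enzyme wells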
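Assay system – human recombinant His6-tagged SENP1 catalytic domain enzyme · Input – SENP1 enzyme, 20 pM final · Buffer or medium – Tris pH 8 buffer plus EDTA, NaCl, BME, BSA, NP40, catalase · Schedule – 50 min reaction at room temperature · Technique – FRET read of cyan and yellow fluorescence · Control set – no-enzyme wells low, DMSO-plus-enzyme wells high control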
SENP8 block-2 = SENP8 (human) protease inhibition; Q96LD8; recombinant SENP8, Nedd8 substrate fluorescence; inhibition, % at 20 µM; 360,000 tested, 0.64% active; in the data active = inhibition mostly above about 40%, no sharp cut-off; inactive = mostly below about 27%
SENP6 inh = SENP6 protease inhibition; Q9GZR1; Recombinant SENP6 catalytic domain, aminoluciferin luminescence; inhibition, % at 10 µM; 330,000 tested, 1.8% active; AID 2599;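 active = inhibition above about 50% at the single tested dose, limit read from the data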;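 also: plate controls were DMSO wells with enzyme for no effect and DMSO wells lacking enzyme for full effect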
Target sequence (Q9GZR1 628-1112 limits assumed): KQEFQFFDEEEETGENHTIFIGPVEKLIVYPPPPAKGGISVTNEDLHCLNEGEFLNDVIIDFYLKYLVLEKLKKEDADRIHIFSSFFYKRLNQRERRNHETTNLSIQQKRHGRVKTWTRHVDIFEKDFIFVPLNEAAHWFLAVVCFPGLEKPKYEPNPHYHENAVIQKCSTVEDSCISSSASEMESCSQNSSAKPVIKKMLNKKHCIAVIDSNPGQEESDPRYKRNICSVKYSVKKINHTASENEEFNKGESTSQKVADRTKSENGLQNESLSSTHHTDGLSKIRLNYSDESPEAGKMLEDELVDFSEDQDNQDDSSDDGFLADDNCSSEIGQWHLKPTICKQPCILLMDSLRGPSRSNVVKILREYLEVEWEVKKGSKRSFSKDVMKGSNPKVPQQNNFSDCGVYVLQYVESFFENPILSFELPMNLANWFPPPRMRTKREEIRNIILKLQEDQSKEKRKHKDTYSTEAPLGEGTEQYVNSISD
SENP7 inh = blocks the human protease SENP7. inhibition, % at 5 µM. Q9BQF6. recombinant SENP7, Z-RLRGG-aminoluciferin luminescence, 40 min. 330,000 tested, 1.5% active;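 active = inhibition above about 50% at the single test dose, limit read from the data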;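 also: plate controls were DMSO with enzyme for no effect and no enzyme buffer wells for full effect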
SENP8 inh conf = confirmation of human SENP8 protease inhibitors. purified SENP8, Nedd8-AMC/pro-Nedd8 cleavage fluorescence, 30 min. shares compounds with SENP8 block-2. 1,400 tested, 15% active. inhibition, % at 25 µM; in the data active = inhibition mostly above about 39%, no sharp cut-off; inactive = mostly below about 34%
* hit, by the source's call.

What do the screens show for `COc1ccc(NS(=O)(=O)c2ccc(C(=O)N3CCN(c4ccc(F)cc4)CC3)cc2)cc1`?
CendR NRP1 mod: 2; SENP8 block-1: 1; SENP1 inh: 0; SENP8 block-2: 7; SENP6 inh: 11; SENP7 inh: 8

How did CC(C)(C)c1cc(C(=O)NNc2cccc(Cl)c2)n(Cc2ccccc2)n1 do in these assays?
CendR NRP1 mod: -1; SENP8 block-1: -4; SENP1 inh: 1; SENP8 block-2: 43*; SENP6 inh: -8; SENP7 inh: -6; SENP8 inh conf: 20

How did CCOC(=O)C(=CNNc1ccccc1)C(=O)OCC do in these assays?
CendR NRP1 mod: 7; SENP8 block-1: 0; SENP1 inh: 1; SENP8 block-2: 45*; SENP6 inh: -10; SENP7 inh: 4; SENP8 inh conf: 20

Results for Cc1cc(N2CCN(C(c3ccnc4ccccc34)c3nnnn3-c3c(C)cccc3C)CC2)c2ccccc2n1 (configuration not stated) ?
CendR NRP1 mod: -4; SENP1 inh: -2; SENP8 block-2: -58

How did O=[N+]([O-])c1ccc(/C=[N+](\[O-])CCO)o1 do in these assays?
CendR NRP1 mod: 5; SENP8 block-1: 5; SENP1 inh: -1; SENP8 block-2: 45*; SENP6 inh: 7; SENP7 inh: -2; SENP8 inh conf: 18

What do the screens show for `C[C@@H]1CN([C@@H](C)CO)C(=O)CCCn2nncc2CO[C@H]1CN(C)Cc1ccc2c(c1)OCCO2`?
CendR NRP1 mod: 3; SENP1 inh: -1; SENP8 block-2: 11

Results for CCc1nc2c(OCC=C(C)C)cccn2c1N(C)C(=O)c1ccc(OC)cc1 ?
CendR NRP1 mod: 3; SENP1 inh: -1; SENP8 block-2: 43*; SENP8 inh conf: -2

How did COc1ccc(CNC(=O)[C@@H](NC(=O)C2CCN(C(=O)[C@@H](N)Cc3ccccc3)CC2)C(C)C)cc1 do in these assays?
CendR NRP1 mod: -3; SENP8 block-1: 2; SENP1 inh: -2; SENP8 block-2: 54*; SENP6 inh: 2; SENP7 inh: 6; SENP8 inh conf: 16

How did Cc1cc(C)n(CCc2nc(-c3ccco3)cs2)n1 do in these assays?
CendR NRP1 mod: -16; SENP8 block-1: -1; SENP1 inh: -6; SENP8 block-2: 1; SENP6 inh: 7; SENP7 inh: 1

How did COc1cc(NCCCCCCN)c2ncccc2c1OC do in these assays?
CendR NRP1 mod: 31*; SENP1 inh: 11; SENP8 block-2: 72*; SENP8 inh conf: 96*

How did Cc1cc2ccccn2c1C(=O)c1ccc(NN)c([N+](=O)[O-])c1 do in these assays?
CendR NRP1 mod: -2; SENP8 block-1: 4; SENP1 inh: 5; SENP8 block-2: 42*; SENP6 inh: 4; SENP7 inh: 5; SENP8 inh conf: 11

Results for Cn1cnnc1Sc1cc(N2CCN(S(=O)(=O)c3ccc(Cl)c(Cl)c3)CC2)ccc1[N+](=O)[O-] ?
CendR NRP1 mod: -5; SENP8 block-1: -12; SENP1 inh: -4; SENP8 block-2: 62*; SENP6 inh: -66; SENP7 inh: -3; SENP8 inh conf: 21

Results for O=S1(=O)CC(N2CC=CC2)CN1C1CCCCC1 (configuration not stated) ?
CendR NRP1 mod: 0; SENP1 inh: 0; SENP8 block-2: 41*; SENP8 inh conf: 36*

Results for Cc1ccc(NC(=O)c2ccc(CN3CCc4ccccc4C3)cc2)cc1 ?
CendR NRP1 mod: -3; SENP8 block-1: 6; SENP1 inh: -1; SENP8 block-2: 71*; SENP6 inh: 21; SENP7 inh: 12; SENP8 inh conf: 29

What do the screens show for `COc1ccc(C2NC(=O)c3ccccc3O2)cc1OC` (configuration not stated)?
CendR NRP1 mod: 4; SENP8 block-1: -2; SENP1 inh: 1; SENP8 block-2: -8; SENP6 inh: -24; SENP7 inh: 13

How did CS(=O)(=O)n1c2ccccc2c(=O)n1-c1ccccc1CCl do in these assays?
CendR NRP1 mod: -3; SENP1 inh: 0; SENP8 block-2: 14

What do the screens show for `c1ccc(N=C2SCCCS2)cc1`?
CendR NRP1 mod: -9; SENP1 inh: -1; SENP8 block-2: 18

Results for CCCCNC(=O)C1(C)CCCCN1C(=O)c1ccc2ccccc2n1 (configuration not stated) ?
CendR NRP1 mod: -6; SENP1 inh: 1; SENP8 block-2: 16

What do the screens show for `Cc1ccc(C2c3[nH]c4ccccc4c3C[C@H]3C(=O)N(c4ccccc4C(=O)N4CCC[C@H]4C(=O)O)C(=O)N23)cc1` (some centres not stated)?
CendR NRP1 mod: -6; SENP8 block-1: 1; SENP1 inh: -55; SENP8 block-2: 43*; SENP6 inh: 2; SENP7 inh: -1; SENP8 inh conf: -7

What do the screens show for `CCCS(=O)(=O)NC(=O)C1(C)CCCN(C(=O)c2cc(F)cc(F)c2)C1` (configuration not stated)?
CendR NRP1 mod: -2; SENP1 inh: 4; SENP8 block-2: 11

How did CCC(CC)C(=O)N(C)c1c(C)nc2c(OCCOc3ccccc3)cccn12 do in these assays?
CendR NRP1 mod: 1; SENP1 inh: -2; SENP8 block-2: -2

Results for Cc1cc(NC(=O)COC(=O)c2ccc([N+](=O)[O-])cc2Cl)no1 ?
CendR NRP1 mod: 2; SENP8 block-1: -9; SENP1 inh: 2; SENP8 block-2: 14; SENP6 inh: -3; SENP7 inh: 2

What do the screens show for `O=C(C(O)c1ccccc1)N1CCN(S(=O)(=O)c2ccc(F)c(F)c2)CC1` (configuration not stated)?
CendR NRP1 mod: 8; SENP1 inh: 2; SENP8 block-2: 13

Results for Cc1ccc(NC(=S)N/N=C/c2ccc([N+](=O)[O-])s2)cc1 ?
CendR NRP1 mod: -15; SENP8 block-1: 7; SENP1 inh: 0; SENP8 block-2: 40*; SENP6 inh: 24; SENP7 inh: 2; SENP8 inh conf: 53*

How did O=c1cc(-c2ccc(Cl)cc2)[nH][nH]1 do in these assays?
CendR NRP1 mod: -3; SENP8 block-1: -2; SENP1 inh: -2; SENP8 block-2: 43*; SENP6 inh: 11; SENP7 inh: 7; SENP8 inh conf: 33

How did CC(=O)Nc1ccc(C(=O)OCc2ccccc2Br)cc1 do in these assays?
CendR NRP1 mod: -8; SENP8 block-1: -13; SENP1 inh: 3; SENP8 block-2: 13; SENP6 inh: -8; SENP7 inh: 5
